ChEMBL document CHEMBL4680175, “Sulfonamide-based ring-fused analogues for CAN508 as novel carbonic anhydrase inhibitors endowed with antitumor activity: Design, synthesis, and in vitro biological evaluation” (Eur J Med Chem, 2020)

Tests used:
DU-145 = experiment: Antitumor activity against human DU-145 cells assessed as cell growth inhibition at 10 uM incubated for 48 hrs by sulforhodamine B assay; assay type: functional; conditions: read-out: GI
How it was run: (§1)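 NCI Drug Evaluation Branch protocol: primary single-dose screen at 10 μM across a 57-line human cancer panel. Drug exposure is 48 h. Cell growth and viability are read by sulforhodamine B assay. Data are given as a mean graph of percent growth of treated cells and reported as percentage growth inhibition (GI%).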

SK-OV-3 = experiment: Antitumor activity against human SK-OV-3 cells assessed as cell growth inhibition at 10 uM incubated for 48 hrs by sulforhodamine B assay; assay type: functional; conditions: read-out: GI; how it was run: as §1
RPMI-8226 = experiment: Antitumor activity against human RPMI8226 cells assessed as cell growth inhibition at 10 uM incubated for 48 hrs by sulforhodamine B assay; assay type: functional; conditions: read-out: GI; how it was run: as §1
HT-29 = experiment: Antitumor activity against human HT-29 cells assessed as cell growth inhibition at 10 uM incubated for 48 hrs by sulforhodamine B assay; assay type: functional; conditions: read-out: GI; how it was run: as §1
A549 = experiment: Antitumor activity against human A549/ATCC cells assessed as cell growth inhibition at 10 uM incubated for 48 hrs by sulforhodamine B assay; assay type: functional; conditions: read-out: GI; how it was run: as §1
NCI-H23 = experiment: Antitumor activity against human NCI-H23 cells assessed as cell growth inhibition at 10 uM incubated for 48 hrs by sulforhodamine B assay; assay type: functional; conditions: read-out: GI; how it was run: as §1
TK-10 = experiment: Antitumor activity against human TK-10 cells assessed as cell growth inhibition at 10 uM incubated for 48 hrs by sulforhodamine B assay; assay type: functional; conditions: read-out: GI
How it was run: (§2)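 NCI one-dose screen: 57-cell-line panel exposed at 10 μM for 48 h, Drug Evaluation Branch protocol. Growth and viability read by sulforhodamine B; data given as percent growth inhibition from the mean-graph of percent growth of treated cells.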

CCRF-CEM = experiment: Antitumor activity against human CCRF-CEM cells assessed as cell growth inhibition at 10 uM incubated for 48 hrs by sulforhodamine B assay; assay type: functional; conditions: read-out: GI; how it was run: as §1
COLO 205 = experiment: Antitumor activity against human COLO205 cells assessed as cell growth inhibition at 10 uM incubated for 48 hrs by sulforhodamine B assay; assay type: functional; conditions: read-out: GI; how it was run: as §1
HCT-15 = experiment: Antitumor activity against human HCT15 cells assessed as cell growth inhibition at 10 uM incubated for 48 hrs by sulforhodamine B assay; assay type: functional; conditions: read-out: GI; how it was run: as §1
OVCAR-5 = experiment: Antitumor activity against human OVCAR-5 cells assessed as cell growth inhibition at 10 uM incubated for 48 hrs by sulforhodamine B assay; assay type: functional; conditions: read-out: GI; how it was run: as §1
SNB-19 = experiment: Antitumor activity against human SNB-19 cells assessed as cell growth inhibition at 10 uM incubated for 48 hrs by sulforhodamine B assay; assay type: functional; conditions: read-out: GI; how it was run: as §1
NCI-H522 = experiment: Antitumor activity against human NCI-H522 cells assessed as cell growth inhibition at 10 uM incubated for 48 hrs by sulforhodamine B assay; assay type: functional; conditions: read-out: GI; how it was run: as §1
M14 = experiment: Antitumor activity against human M14 cells assessed as cell growth inhibition at 10 uM incubated for 48 hrs by sulforhodamine B assay; assay type: functional; conditions: read-out: GI; how it was run: as §1
HCC 2998 = experiment: Antitumor activity against human HCC2998 cells assessed as cell growth inhibition at 10 uM incubated for 48 hrs by sulforhodamine B assay; assay type: functional; conditions: read-out: GI; how it was run: as §1
UACC-257 = experiment: Antitumor activity against human UACC-257 cells assessed as cell growth inhibition at 10 uM incubated for 48 hrs by sulforhodamine B assay; assay type: functional; conditions: read-out: GI; how it was run: as §2
MDA-MB-435 = experiment: Antitumor activity against human MDA-MB-435 cells assessed as cell growth inhibition at 10 uM incubated for 48 hrs by sulforhodamine B assay; assay type: functional; conditions: read-out: GI; how it was run: as §1
EKVX = experiment: Antitumor activity against human EKVX cells assessed as cell growth inhibition at 10 uM incubated for 48 hrs by sulforhodamine B assay; assay type: functional; conditions: read-out: GI; how it was run: as §1
SW-620 = experiment: Antitumor activity against human SW620 cells assessed as cell growth inhibition at 10 uM incubated for 48 hrs by sulforhodamine B assay; assay type: functional; conditions: read-out: GI; how it was run: as §2
HL-60(TB) = experiment: Antitumor activity against human HL-60(TB) cells assessed as cell growth inhibition at 10 uM incubated for 48 hrs by sulforhodamine B assay; assay type: functional; conditions: read-out: GI
How it was run: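 Single-dose NCI-60-type screen of 57 human cancer cell lines at 10 μM under the NCI Drug Evaluation Branch protocol. Drugs exposed for 48 h; growth and viability read by sulforhodamine B assay. Data given as mean-graph percent growth of treated cells, expressed as percent growth inhibition.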

HOP-62 = experiment: Antitumor activity against human HOP62 cells assessed as cell growth inhibition at 10 uM incubated for 48 hrs by sulforhodamine B assay; assay type: functional; conditions: read-out: GI; how it was run: as §1
ACHN = experiment: Antitumor activity against human ACHN cells assessed as cell growth inhibition at 10 uM incubated for 48 hrs by sulforhodamine B assay; assay type: functional; conditions: read-out: GI; how it was run: as §1
A498 = experiment: Antitumor activity against human A498 cells assessed as cell growth inhibition at 10 uM incubated for 48 hrs by sulforhodamine B assay; assay type: functional; conditions: read-out: GI; how it was run: as §1
SR = experiment: Antitumor activity against human SR cells assessed as cell growth inhibition at 10 uM incubated for 48 hrs by sulforhodamine B assay; assay type: functional; conditions: read-out: GI; how it was run: as §2
786-0 = experiment: Antitumor activity against human 786-0 cells assessed as cell growth inhibition at 10 uM incubated for 48 hrs by sulforhodamine B assay; assay type: functional; conditions: read-out: GI; how it was run: as §1
UACC-62 = experiment: Antitumor activity against human UACC-62 cells assessed as cell growth inhibition at 10 uM incubated for 48 hrs by sulforhodamine B assay; assay type: functional; conditions: read-out: GI; how it was run: as §2
OVCAR-4 = experiment: Antitumor activity against human OVCAR-4 cells assessed as cell growth inhibition at 10 uM incubated for 48 hrs by sulforhodamine B assay; assay type: functional; conditions: read-out: GI; how it was run: as §1
SK-MEL-28 = experiment: Antitumor activity against human SK-MEL-28 cells assessed as cell growth inhibition at 10 uM incubated for 48 hrs by sulforhodamine B assay; assay type: functional; conditions: read-out: GI; how it was run: as §1
SF-295 = experiment: Antitumor activity against human SF295 cells assessed as cell growth inhibition at 10 uM incubated for 48 hrs by sulforhodamine B assay; assay type: functional; conditions: read-out: GI; how it was run: as §1
MDA-MB-468 [1] = experiment: Antiproliferative activity against human MDA-MB-468 cells measured after 48 hrs under normoxic condition by MTT assay; assay type: functional, cell-based; conditions: MDA-MB-468, 48 h
MCF7 [2] = experiment: Antiproliferative activity against human MCF7 cells measured after 48 hrs under CoCl2-induced hypoxic condition by MTT assay; assay type: functional, cell-based; conditions: MCF7, 48 h
MDA-MB-468 [3] = experiment: Antiproliferative activity against human MDA-MB-468 cells measured after 48 hrs under CoCl2-induced hypoxic condition by MTT assay; assay type: functional, cell-based; conditions: MDA-MB-468, 48 h
MCF7 [4] = experiment: Antiproliferative activity against human MCF7 cells measured after 48 hrs under normoxic condition by MTT assay; assay type: functional, cell-based; conditions: MCF7, 48 h

SMILES | inhibition of growth at 10 µM (DU-145) [%] | inhibition of growth at 10 µM (RPMI-8226) [%] | inhibition of growth at 10 µM (HT-29) [%] | inhibition of growth at 10 µM (A549) [%] | inhibition of growth at 10 µM (NCI-H23) [%] | inhibition of growth at 10 µM (TK-10) [%] | inhibition of growth at 10 µM (CCRF-CEM) [%] | inhibition of growth at 10 µM (OVCAR-5) [%] | inhibition of growth at 10 µM (SNB-19) [%] | inhibition of growth at 10 µM (NCI-H522) [%] | inhibition of growth at 10 µM (M14) [%] | inhibition of growth at 10 µM (HCC 2998) [%] | inhibition of growth at 10 µM (MDA-MB-435) [%] | inhibition of growth at 10 µM (EKVX) [%] | inhibition of growth at 10 µM (SW-620) [%] | inhibition of growth at 10 µM (HL-60(TB)) [%] | inhibition of growth at 10 µM (HOP-62) [%] | inhibition of growth at 10 µM (ACHN) [%] | inhibition of growth at 10 µM (A498) [%] | inhibition of growth at 10 µM (SR) [%] | also measured
Nc1nn2cc(-c3ccc(Br)cc3)[nH]c2c1/N=N/c1ccc(S(N)(=O)=O)cc1 | 47 | 55 | 34 | 51 | 30 | 50 | 45 | 24 | 26 | 55 | 61 | 33 | 46 | 21 | 48 | 36 | 37 | 76 | 83 | 54 | inhibition of growth at 10 µM (SK-OV-3): 82%; inhibition of growth at 10 µM (COLO 205): 28%; inhibition of growth at 10 µM (HCT-15): 63%; inhibition of growth at 10 µM (UACC-257): 21%; inhibition of growth at 10 µM (786-0): 56%; inhibition of growth at 10 µM (UACC-62): 47%; inhibition of growth at 10 µM (OVCAR-4): 43%; inhibition of growth at 10 µM (SK-MEL-28): 32%
Nc1nn2cc(-c3ccccc3)[nH]c2c1/N=N/c1ccc(S(N)(=O)=O)cc1 | 57 | 94 | 61 | 67 | 54 | 52 | 80 | 35 | 40 | 69 | 69 | 54 | 71 | 45 | 74 | 72 | 58 | 91 | 92 | 87 | inhibition of growth at 10 µM (SK-OV-3): 87%; inhibition of growth at 10 µM (COLO 205): 55%; inhibition of growth at 10 µM (HCT-15): 77%; inhibition of growth at 10 µM (UACC-257): 31%; inhibition of growth at 10 µM (SF-295): 52%; inhibition of growth at 10 µM (786-0): 72%; inhibition of growth at 10 µM (UACC-62): 69%; inhibition of growth at 10 µM (OVCAR-4): 63%; inhibition of growth at 10 µM (SK-MEL-28): 55%
N#Cc1c(-c2ccc(Br)cc2)nc2c(/N=N/c3ccc(S(N)(=O)=O)cc3)c(N)nn2c1N | 67 | 114 | 57 | 32 | 36 | 27 | 104 | 28 | 38 | 61 | 59 | 38 | 44 | 29 | 56 | 62 | 48 | 29 | 35 | 59 | IC50 (MDA-MB-468 [1]): 6.81 µM; IC50 (MCF7 [2]): 7.56 µM; IC50 (MDA-MB-468 [3]): 10 µM; inhibition of growth at 10 µM (SF-295): 38%; IC50 (MCF7 [4]): 4.77 µM; inhibition of growth at 10 µM (786-0): 30%; inhibition of growth at 10 µM (UACC-62): 28%; inhibition of growth at 10 µM (OVCAR-4): 39%; inhibition of growth at 10 µM (SK-MEL-28): 37%
Cc1ccc(-c2cn3nc(N)c(/N=N/c4ccc(S(N)(=O)=O)cc4)c3[nH]2)cc1 | 52 | 60 | 37 | 62 | 34 | 53 | 54 | 23 | 24 | 57 | 60 | 40 | 52 | 28 | 60 | 47 | 39 | 79 | 87 | 63 | inhibition of growth at 10 µM (SK-OV-3): 77%; inhibition of growth at 10 µM (COLO 205): 24%; inhibition of growth at 10 µM (HCT-15): 65%; inhibition of growth at 10 µM (UACC-257): 20%; inhibition of growth at 10 µM (SF-295): 29%; inhibition of growth at 10 µM (786-0): 60%; inhibition of growth at 10 µM (UACC-62): 44%; inhibition of growth at 10 µM (OVCAR-4): 46%; inhibition of growth at 10 µM (SK-MEL-28): 38%
